According to ChEMBL document CHEMBL1131139, “Synthesis and antibacterial activity of ketolides (6-O-methyl-3-oxoerythromycin derivatives): a new class of antibacterials highly potent against macrolide-resistant and -susceptible respiratory pathogens” (1998):
Converted amounts (≈) assume the structure as drawn.

Key:
[1] = system: Staphylococcus aureus; test: In vitro inhibitory activity against Staphylococcus aureus (EryRc 011CB20); type: functional
In short: (§1)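 Two-fold agar dilution on Mueller-Hinton agar (pH 7.4). Inoculum from overnight plate cultures suspended in Mueller-Hinton broth, adjusted to 10^9 CFU/mL, diluted 1:200 and spotted by multipoint inoculator at about 10^4 CFU/spot. Plates incubated 37 °C for 20 h. MIC taken as lowest concentration with no visible growth.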

[2] = system: Staphylococcus epidermidis; test: In vitro inhibitory activity against Staphylococcus epidermidis (EryRi 012GO11i); type: functional; in short: as §1
[3] = system: Staphylococcus aureus; test: In vitro inhibitory activity against Staphylococcus aureus (EryRi 011GO25i); type: functional; in short: as §1
[4] = system: Streptococcus pneumoniae; test: In vitro inhibitory activity against Streptococcus pneumoniae (032UC1); type: functional; in short: as §1
[5] = system: Mus musculus; test: In Vivo evaluation for its effective dose against Streptococcus pyogenes (02A1UC1); type: functional
In short: (§2)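 Male Charles River CD1 mice, 20-22 g, 10 per dose group, infected intraperitoneally with 0.5 mL diluted overnight broth culture (physiological buffer or 5% hog mucine) at 10-100 times the minimal lethal dose. Compound suspended in carboxymethylcellulose, 0.5 mL given orally immediately and 4 h postinfection. Survival followed 8-10 days; ED50 (unitary dose protecting 50% from death) by Litchfield-Wilcoxon probit method.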

[6] = system: Mus musculus; test: In Vivo evaluation for its effective dose against Streptococcus pneumoniae (030SJ1 EryRc); type: functional; in short: as §2
[7] = system: Escherichia coli; test: In vitro inhibitory activity against Escherichia coli (250 UC5); type: functional; in short: as §1
[8] = system: Mus musculus; test: In Vivo evaluation for its effective dose against Haemophilus influenzae (351GR1); type: functional; in short: as §2
[9] = system: Streptococcus pyogenes; test: In vitro inhibitory activity against Streptococcus pyogenes (02A1UC1)
[10] = system: Mus musculus; test: In Vivo evaluation for its effective dose against Haemophilus influenzae (351TO19 AmpR beta (-)); type: functional; in short: as §2
[11] = system: Mus musculus; test: In Vivo evaluation for its effective dose against Streptococcus pneumoniae (030RO1 EryRi); type: functional; in short: as §2
[12] = system: Haemophilus influenzae; test: In vitro inhibitory activity against Haemophilus influenzae (351HT3); type: functional; in short: as §1
[13] = system: Mus musculus; test: In Vivo evaluation for its effective dose against Staphylococcus aureus (011UC4).; type: functional; in short: as §2
[14] = system: Streptococcus pneumoniae; test: In vitro inhibitory activity against Streptococcus pneumoniae (EryRc 030SJ1); type: functional; in short: as §1
[15] = system: Mus musculus; test: In Vivo evaluation for its effective dose against Haemophilus influenzae (351RD7 AmpR beta (+)); type: functional; in short: as §2
[16] = system: Mus musculus; test: In Vivo evaluation for its effective dose against Streptococcus pneumoniae (032UC1); type: functional; in short: as §2
[17] = system: Streptococcus pneumoniae; test: In vitro inhibitory activity against Streptococcus pneumoniae (EryRi 030SJ5i); type: functional; in short: as §1
[18] = system: Mus musculus; test: In Vivo evaluation for its effective dose against Streptococcus pneumoniae (030Cr29 EryRc); type: functional; in short: as §2
[19] = system: Staphylococcus aureus; test: In vitro inhibitory activity against Staphylococcus aureus (011UC4); type: functional; in short: as §1
[20] = system: Haemophilus influenzae; test: In vitro inhibitory activity against Haemophilus influenzae (351CB12); type: functional; in short: as §1
[21] = system: Mus musculus; test: In Vivo evaluation for its effective dose against Streptococcus pneumoniae (030MV2 EryRc); type: functional; in short: as §2
[22] = system: Mus musculus; test: In Vivo evaluation for its effective dose against Staphylococcus aureus (011GO25 EryRi.; type: functional; in short: as §2
[23] = system: Mus musculus; test: In Vivo evaluation for its effective dose against Streptococcus pneumoniae (030SJ6 EryRc); type: functional; in short: as §2

CC[C@H]1OC(=O)[C@H](C)C(=O)[C@H](C)[C@@H](O[C@@H]2O[C@H](C)C[C@H](N(C)C)[C@H]2O)[C@](C)(OC)C[C@@H](C)C(=O)[C@H](C)[C@H]2N(NCCCc3ccnc4ccccc34)C(=O)O[C@]12C
MIC [1]: 40 µg/mL (≈ 50.2 µM) | MIC [2]: 0.04 µg/mL (≈ 0.0502 µM) | MIC [3]: 0.08 µg/mL (≈ 0.1 µM) | MIC [4]: 0.02 µg/mL (≈ 0.0251 µM) | ED50 [5]: 16 mg/kg | ED50 [6]: 42 mg/kg | MIC [7]: 40 µg/mL (≈ 50.2 µM) | ED50 [8]: 142 mg/kg | MIC [9]: 0.02 µg/mL (≈ 0.0251 µM) | ED50 [10]: 410 mg/kg | ED50 [11]: 30 mg/kg | MIC [12]: 0.6 µg/mL (≈ 0.753 µM) | ED50 [13]: 20 mg/kg | MIC [14]: 0.15 µg/mL (≈ 0.188 µM) | ED50 [15]: 116 mg/kg | ED50 [16]: 15.8 mg/kg | MIC [17]: 0.02 µg/mL (≈ 0.0251 µM) | ED50 [18]: 15 mg/kg | MIC [19]: 0.02 µg/mL (≈ 0.0251 µM) | MIC [20]: 0.6 µg/mL (≈ 0.753 µM) | ED50 [21]: 19 mg/kg | ED50 [22]: 13 mg/kg | ED50 [23]: 17 mg/kg
